From PubChem BioAssay AID623993 (Broad Institute, 2012) come the findings set out here.

Usually AC50 stands for the concentration giving half of the maximal activity seen.

Activity calls are given as the source filed them.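 The calls were made as follows: active = inhibitor whose fitted half-maximal dose is at most twice the top valid tested dose; inconclusive = flat curve with partial inhibition, or poor fit; inactive = signal rising, flat near zero, or weaker potency.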 Some results are limits rather than exact numbers.

For the first assay, the target named is PvdQ acyl-homoserine lactone acylase (Pseudomonas aeruginosa LESB58). The experiment in a line: PvdQ acylase inhibitors, dose response, biochemical, 4-MU laurate fluorescence, dry powder, set 4 (AID 623993). Particulars: purified PvdQ, 4-MU laurate hydrolysis fluorescence. In short, it runs like this:
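Detection: Fluorescence, ex 303–367 nm, em 440–460 nm | Assay system: Purified Pseudomonas aeruginosa PvdQ acylase enzyme | Amount: PvdQ enzyme at 0.02 µM final | Incubation: 30 min enzyme–compound preincubation, then 60 min substrate reaction, room temperature | Reagent: 4-MU laurate substrate, 0.8 mM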
For the compound `CN(C)CCCC(C#N)c1ccc(Cl)cc1` (stereo not given), the half-maximal activity concentration (AC50) was 14500 nM. Still for that read-out and setting: under `COCCC(C#N)c1ccc(F)cc1` (stereo not given) stands 530 nM. With `CCCCC(C#N)c1ccc(Cl)cc1` (stereo not given), the AC50 was 412 nM. Take `N#CC(c1ccc(F)cc1)c1cccc(Cl)n1` (stereo not given): the AC50 is 108 nM. For the compound `N#CC(c1ccc(Cl)cc1)c1ncccc1Cl` (stereo not given), the half-maximal activity concentration (AC50) was 3.01 nM.

As for `CCCCC(c1ccc(Cl)cc1)c1nn[nH]n1` (stereo not given), the half-maximal activity concentration (AC50) was 3530 nM. On the same count and under the same terms, with `N#CC(c1ccc(F)cc1)c1cccc(C(F)(F)F)n1` (stereo not given) the figure was less than 3 nM; with `N#CC(c1ccc(Cl)cc1)N1CCCC1` (stereo not given), 786 nM; with `N#CC(c1cccc(Cl)n1)c1ccc(Cl)cc1F` (stereo not given), 7.66 nM.

As to `N#CC(c1ccc(Cl)cc1)c1cccc(C(F)(F)F)n1` (stereo not given), the AC50 is 23.6 nM. Regarding `N#Cc1cccc(C(C#N)c2ccc(F)cc2)n1` (stereo not given), the AC50 is 140 nM. For `COCCOCCC(C#N)c1ccc(Cl)cc1` (stereo not given), the AC50 is 7070 nM. Regarding `N#CC(c1ccc(C(F)(F)F)c(Cl)n1)c1ccccc1OC(F)(F)F` (stereo not given), the AC50 is 15200 nM. Consider `N#CC(c1cccc(C(F)(F)F)n1)c1ccc(Cl)cc1F` (stereo not given), for which the AC50 is less than 3 nM.

With `COCCOCCC(C#N)c1ccc(F)cc1` (stereo not given), the AC50 is 177 nM. With `N#CC1c2ccc(Cl)cc2CCc2cccnc21` (stereo not given), the AC50 was 3510 nM. Same read-out and setting: with `N#CC(c1ccc(Cl)cc1)c1ccccn1` (stereo not given) the figure was 212 nM; with `N#CC(c1ccc(Cl)cc1)c1cccc(Cl)n1` (stereo not given), 49.1 nM; with `CCCCC(C#N)c1ccc(F)cc1` (stereo not given), 412 nM. Turning to `CCCCC(C#N)c1ccc(Cl)cn1` (stereo not given), the concentration at half-maximal activity (AC50) was 1630 nM. The same measure, in the same setting: with `COCCC(C#N)c1ccc(Cl)cc1` (stereo not given) the figure was 3470 nM; with `CN(C)CCCC(C#N)c1ccc(F)cc1` (stereo not given), 273 nM.

The assay is the same for the next values; noted with them: purified PvdQ, 4-MU laurate hydrolysis fluorescence; at 19.5 µM (top of the series).
Regarding `CCCCC(C#N)c1ccccn1` (stereo not given), the “activity change, negative = inhibition” value is “inactive”. As for `COCCNC(C#N)c1ccc(Cl)cc1` (stereo not given), the “activity change, negative = inhibition” value was “inactive”. The same measure, in the same setting: under `Clc1ccc(C(c2cccc(Cl)n2)c2nn[nH]n2)cc1` (stereo not given) stands “inactive”.
